Experimental data published in ChEMBL document CHEMBL1153876, “Synthesis of some N-substituted nitroimidazole derivatives as potential antioxidant and antifungal agents” (2009).
Values after ≈ are worked out from the molar mass of the structure shown.

Assays:
[1] = Antioxidant activity assessed as inhibition of Fe2+-induced lipid peroxidation after 15 to 60 mins by TBARS assay relative to control; format: functional; design: concentration or dose not given beside the values
Outline: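 Substrate: egg yolk lipoprotein suspension, made by homogenising yolk with an equal volume of phosphate buffer pH 7.4. Compounds were added as 10^-3 mol/mL solution, with 0.7% FeSO4·7H2O to start non-enzymatic peroxidation, at 37 °C. Controls were Fe only and a blank with neither Fe nor compound; tocopheryl acetate was the reference. The supernatant was heated with acidic thiobarbituric acid at 95 °C for 1 h, extracted into n-butanol–pyridine 15:1, and read by optical density.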

Sydowia polyspora = test: Antifungal activity against Sclerophoma pityophila after 12 days; format: functional; details: for EC50: Sydowia polyspora, 288 h, read-out: ED50 (the source's name)
Outline: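 Agar dilution on S. pityophila S 231: nine concentrations in geometric progression, 25 to 5000 ppm, in malt agar (1.5% agar, 4% malt extract), 90 mm dishes, three replicate plates each. Centrally inoculated with 5-mm disc from submargin of 10-day-old culture; 22 ± 1 °C, dark, up to 12 days. Growth rate versus compound-free plates gives ED50/ED100; non-growing inocula transferred to fresh agar to assess viability (LD).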

Structure (SMILES)	Activity [1] [%]	ED100 (Sydowia polyspora) [ppm]	LD (Sydowia polyspora) [ppm]	EC50 (Sydowia polyspora) [µg/mL]
O=C(Cn1cnc([N+](=O)[O-])c1[N+](=O)[O-])c1ccccc1	34.5			
CN1CCN(c2ncn(CC(O)CCl)c2[N+](=O)[O-])CC1 (configuration not stated)	39.1			
Cc1nc(N2CCCC2)c([N+](=O)[O-])n1CC(=O)c1ccc(Cl)cc1	20.8	>5000	<5000	> 5000
O=C(Cn1cnc(N2CCCC2)c1[N+](=O)[O-])c1ccccc1	44.2			
CC(=O)Cn1c(C)nc(Nc2ccccc2)c1[N+](=O)[O-]	15.1			
O=[N+]([O-])c1c(N2CCOCC2)ncn1CC(O)CCl (configuration not stated)	51.6			
O=C(Cn1cnc([N+](=O)[O-])c1[N+](=O)[O-])c1ccc(Cl)cc1	60	>5000	<5000	1000 (≈ 3220 µM)
Cc1ccccc1Nc1nc(C)n(CC(=O)c2ccccc2)c1[N+](=O)[O-]	-354			
O=C(Cn1cnc(N2CCOCC2)c1[N+](=O)[O-])c1ccccc1	56.3	<25	<5000	< 25
Cc1nc([N+](=O)[O-])c([N+](=O)[O-])n1CC(=O)c1ccc(Cl)cc1	57.6	>5000	<5000	500 (≈ 1540 µM)
Cc1nc(N2CCN(C)CC2)c([N+](=O)[O-])n1CC(=O)c1ccc(Cl)cc1	37.1			
Cc1ccccc1Nc1nc(C)n(CC(=O)c2ccc(Cl)cc2)c1[N+](=O)[O-]	12.2			
Cc1nc(N2CCCCC2)c([N+](=O)[O-])n1CC(=O)c1ccc(Cl)cc1	36.9	<25	<5000	< 25
Cc1ccccc1Nc1ncn(CC(=O)c2ccccc2)c1[N+](=O)[O-]	1.2			
Cc1ccccc1Nc1ncn(CC(=O)c2ccc(Cl)cc2)c1[N+](=O)[O-]	-35.3			
O=C(Cn1cnc(N2CCOCC2)c1[N+](=O)[O-])c1ccc(Cl)cc1	21			
Cc1nc(N2CCCC2)c([N+](=O)[O-])n1CC(=O)c1ccccc1	45.2			
Cc1nc([N+](=O)[O-])c([N+](=O)[O-])n1CC(=O)c1ccccc1	26.4			
Cc1nc(N2CCN(C)CC2)c([N+](=O)[O-])n1CC(=O)c1ccccc1	13			
CC(=O)Oc1c(C)c(C)c2c(c1C)CCC(C)(CCC[C@H](C)CCC[C@H](C)CCCC(C)C)O2 (some centres not stated)	17.8			
Cc1nc(N2CCCCC2)c([N+](=O)[O-])n1CC(=O)c1ccccc1	48.6	>5000	<5000	> 5000
CC(=O)Cn1c(C)nc(N2CCOCC2)c1[N+](=O)[O-]	23.1			
Cc1nc(N2CCOCC2)c([N+](=O)[O-])n1CC(=O)c1ccc(Cl)cc1	30.1			
Cc1nc(N2CCOCC2)c([N+](=O)[O-])n1CC(=O)c1ccccc1	39.9			
